From ChEMBL document CHEMBL3046081, “Phytotoxic effect, uptake, and transformation of biochanin A in selected weed species” (J Agric Food Chem, 2012)
Activity calls are given as the source filed them. The rule behind the calls is not given here.

Legend:
[1] = system: Root; assay: Drug metabolism in Geranium molle root assessed as transformation to pratensein at 400 uM after 14 days measured per gm of dry weight by LC-MS analysis; type: ADME; conditions: 336 h
Outline: (§1)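 Pregerminated seeds, 14 per container, transplanted onto 0.5% agar medium containing biochanin A. Grown at 24 ± 1 °C under a 16 h light/8 h dark photoperiod and harvested 14 days after transplanting. Roots and shoots collected separately, blotted, washed twice, then freeze-dried. Tissue extracted by ASE at 40 °C and analysed by LC-ESI-MS against commercial standards. Two replicates per treatment.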

[2] = system: Shoot; assay: Drug metabolism in Silene noctiflora shoot assessed as transformation to dihydrobiochanin A at 20 uM after 14 days measured per gm of dry weight by LC-MS analysis; type: ADME; conditions: 336 h; outline: as §1
[3] = system: Root; assay: Drug metabolism in Silene noctiflora root assessed as transformation to genistein at 20 uM after 14 days measured per gm of dry weight by LC-MS analysis; type: ADME; conditions: 336 h; outline: as §1
[4] = system: Shoot; assay: Drug metabolism in Silene noctiflora shoot assessed as transformation to sissotrin at 400 uM after 14 days measured per gm of dry weight by LC-MS analysis; type: ADME; conditions: 336 h
Outline: (§2)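 Pregerminated seeds (14 per container) were grown on 20 mL 0.5% agar medium containing biochanin A, at 24 ± 1 °C with a 16 h light/8 h dark cycle. There were two replicates per treatment: 14 containers for S. noctiflora, 9 for G. molle and E. crus-galli. At 14 days, roots and shoots were harvested separately, washed, blotted and freeze-dried. Extraction was ASE at 40 °C, 1600 psi, 3 cycles. Analysis was LC-ESI-MS SIM against standards.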

[5] = system: Root; assay: Drug metabolism in Echinochloa crus-galli (barnyard grass) root assessed as transformation to sissotrin at 400 uM after 14 days measured per gm of dry weight by LC-MS analysis; type: ADME; conditions: 336 h; outline: as §1
[6] = system: Geranium molle; assay: Phytotoxicity against Geranium molle assessed as root growth inhibition after 2 weeks by agar medium bioassay; type: functional, organism-based; conditions: 336 h
Outline: (§3)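 Agar bioassay with eight biochanin A doses (0–400 µM). Seeds were pregerminated 48 h at room temperature, then 10 seedlings (1–2 mm radicle) were placed per Petri dish. Plants grew 2 weeks at 24 ± 1 °C under a 16 h light/8 h dark cycle. Root length was measured, and EC values were taken from a four-parameter log-logistic nonlinear regression fit.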

[7] = system: Root; assay: Drug metabolism in Geranium molle root assessed as transformation to pratensein at 20 uM after 14 days measured per gm of dry weight by LC-MS analysis; type: ADME; conditions: 336 h; outline: as §1
[8] = system: Root; assay: Drug uptake in Silene noctiflora root at 20 uM after 14 days measured per gm of dry weight by LC-MS analysis; type: ADME; conditions: 336 h; outline: as §2
[9] = system: Shoot; assay: Drug metabolism in Geranium molle shoot assessed as transformation to sissotrin at 20 uM after 14 days measured per gm of dry weight by LC-MS analysis; type: ADME; conditions: 336 h; outline: as §1
[10] = system: Root; assay: Drug metabolism in Silene noctiflora root assessed as transformation to sissotrin at 400 uM after 14 days measured per gm of dry weight by LC-MS analysis; type: ADME; conditions: 336 h; outline: as §1
[11] = system: Shoot; assay: Drug uptake in Silene noctiflora shoot at 400 uM after 14 days measured per gm of dry weight by LC-MS analysis; type: ADME; conditions: 336 h; outline: as §2
[12] = system: Silene noctiflora; assay: Phytotoxicity against Silene noctiflora assessed as root growth inhibition after 2 weeks by agar medium bioassay; type: functional, organism-based; conditions: 336 h; outline: as §3
[13] = system: Root; assay: Drug metabolism in Silene noctiflora root assessed as transformation to genistein at 400 uM after 14 days measured per gm of dry weight by LC-MS analysis; type: ADME; conditions: 336 h; outline: as §1
[14] = system: Root; assay: Drug metabolism in Geranium molle root assessed as transformation to sissotrin at 400 uM after 14 days measured per gm of dry weight by LC-MS analysis; type: ADME; conditions: 336 h; outline: as §1
[15] = system: Leaf; assay: Drug recovery in leaf of Secale cereale (rye) at 5 ng/g by LC-MS analysis
[16] = system: Shoot; assay: Drug metabolism in Silene noctiflora shoot assessed as transformation to sissotrin at 20 uM after 14 days measured per gm of dry weight by LC-MS analysis; type: ADME; conditions: 336 h; outline: as §2
[17] = system: Root; assay: Drug metabolism in Geranium molle root assessed as transformation to dihydrobiochanin A at 400 uM after 14 days measured per gm of dry weight by LC-MS analysis; type: ADME; conditions: 336 h; outline: as §1
[18] = system: Root; assay: Drug uptake in Geranium molle root at 400 uM after 14 days measured per gm of dry weight by LC-MS analysis; type: ADME; conditions: 336 h; outline: as §2
[19] = system: Echinochloa crus-galli; assay: Phytotoxicity against Echinochloa crus-galli (barnyard grass) assessed as root growth inhibition at 100 to 400 uM after 2 weeks by agar medium bioassay; type: functional, organism-based
Outline: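 Agar bioassay with eight biochanin A doses (0–400 µM). Seeds were pregerminated 48 h at room temperature, then 10 seedlings were placed per Petri dish and grown 2 weeks at 24 ± 1 °C under a 16 h light/8 h dark cycle. […]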

[20] = system: Root; assay: Drug metabolism in Echinochloa crus-galli (barnyard grass) root assessed as transformation to genistein at 20 uM after 14 days measured per gm of dry weight by LC-MS analysis; type: ADME; conditions: 336 h; outline: as §1
[21] = system: Root; assay: Drug uptake in Echinochloa crus-galli (barnyard grass) root at 20 uM after 14 days measured per gm of dry weight by LC-MS analysis; type: ADME; conditions: 336 h; outline: as §2
[22] = system: Root; assay: Drug uptake in Silene noctiflora root at 400 uM after 14 days measured per gm of dry weight by LC-MS analysis; type: ADME; conditions: 336 h; outline: as §2
[23] = system: Shoot; assay: Drug metabolism in Echinochloa crus-galli (barnyard grass) shoot assessed as transformation to sissotrin at 20 uM after 14 days measured per gm of dry weight by LC-MS analysis; type: ADME; conditions: 336 h; outline: as §1
[24] = system: Shoot; assay: Drug metabolism in Echinochloa crus-galli (barnyard grass) shoot assessed as transformation to pratensein at 400 uM after 14 days measured per gm of dry weight by LC-MS analysis; type: ADME; conditions: 336 h; outline: as §1
[25] = system: Shoot; assay: Drug metabolism in Echinochloa crus-galli (barnyard grass) shoot assessed as transformation to sissotrin at 400 uM after 14 days measured per gm of dry weight by LC-MS analysis; type: ADME; conditions: 336 h; outline: as §1
[26] = system: Shoot; assay: Drug metabolism in Echinochloa crus-galli (barnyard grass) shoot assessed as transformation to pratensein at 20 uM after 14 days measured per gm of dry weight by LC-MS analysis; type: ADME; conditions: 336 h; outline: as §1
[27] = system: Shoot; assay: Drug metabolism in Geranium molle shoot assessed as transformation to dihydrobiochanin A at 20 uM after 14 days measured per gm of dry weight by LC-MS analysis; type: ADME; conditions: 336 h; outline: as §1
[28] = system: Root; assay: Drug metabolism in Geranium molle root assessed as transformation to genistein at 20 uM after 14 days measured per gm of dry weight by LC-MS analysis; type: ADME; conditions: 336 h; outline: as §1
[29] = system: Shoot; assay: Drug metabolism in Silene noctiflora shoot assessed as transformation to p-coumaric acid at 400 uM after 14 days measured per gm of dry weight by LC-MS analysis; type: ADME; conditions: 336 h; outline: as §1
[30] = system: Shoot; assay: Drug metabolism in Echinochloa crus-galli (barnyard grass) shoot assessed as transformation to genistein at 400 uM after 14 days measured per gm of dry weight by LC-MS analysis; type: ADME; conditions: 336 h; outline: as §1
[31] = system: Shoot; assay: Drug metabolism in Geranium molle shoot assessed as transformation to pratensein at 400 uM after 14 days measured per gm of dry weight by LC-MS analysis; type: ADME; conditions: 336 h; outline: as §1
[32] = system: Root; assay: Drug metabolism in Echinochloa crus-galli (barnyard grass) root assessed as transformation to pratensein at 20 uM after 14 days measured per gm of dry weight by LC-MS analysis; type: ADME; conditions: 336 h; outline: as §1
[33] = system: Shoot; assay: Drug uptake in Geranium molle shoot at 400 uM after 14 days measured per gm of dry weight by LC-MS analysis; type: ADME; conditions: 336 h; outline: as §2

SMILES: COc1ccc(-c2coc3cc(O)cc(O)c3c2=O)cc1 [BIOCHANIN]
- Drug metabolism [1]: 0.32 µmol
- Drug metabolism [2]: 0 µmol
- Drug metabolism [3]: 0.08 µmol
- Drug metabolism [4]: 4.34 µmol
- Drug metabolism [5]: 1 µmol
- EC25 [6]: > 400 µM
- EC50 [6]: > 400 µM
- Drug metabolism [7]: 0.66 µmol
- Drug uptake [8]: 4.65 µmol
- Drug metabolism [9]: 1.5 µmol
- Drug metabolism [10]: 2.99 µmol
- Drug uptake [11]: 1.11 µmol
- EC25 [12]: 5.2 µM
- EC50 [12]: 35.8 µM
- Drug metabolism [13]: 0.13 µmol
- Drug metabolism [14]: 123.61 µmol
- Drug recovery [15]: 93%
- Drug metabolism [16]: 2.36 µmol
- Drug metabolism [17]: 0.31 µmol
- Drug uptake [18]: 11.46 µmol
- Activity [19]: inactive
- Drug metabolism [20]: 0.07 µmol
- Drug uptake [21]: 1.75 µmol
- Drug uptake [22]: 4.54 µmol
- Drug metabolism [23]: 0 µmol
- Drug metabolism [24]: 0.24 µmol
- Drug metabolism [25]: 0 µmol
- Drug metabolism [26]: 0.47 µmol
- Drug metabolism [27]: 0.01 µmol
- Drug metabolism [28]: 0.05 µmol
- Drug metabolism [29]: 0.01 µmol
- Drug metabolism [30]: 0.2 µmol
- Drug metabolism [31]: 0.05 µmol
- Drug metabolism [32]: 0.38 µmol
- Drug uptake [33]: 1.13 µmol
